Experimental data gathered from unrelated publications.
Each line is one published result; the experiments were not run side by side.
Cell line: PC-3
Observed: cell growth or viability

SMILES	technique	concentration	inhibition [%]
COc1ccc(C(=O)/C=C/c2ccccc2Br)cc1S(N)(=O)=O	SRB	10 µM	79
COc1cccc(NC(=O)CN2C(=O)/C(=C/c3cccs3)SC2=S)c1	MTT	10 µM	7.28
O=C(Nc1cccc(S(=O)(=O)N2CCCC2)c1)C1CCCN(C(=O)c2cc(C(F)(F)F)cc(C(F)(F)F)c2)C1 (stereo not drawn)	WST-1	100 µM	0
O=C(CN1C(=O)/C(=C/c2cccc(F)c2)SC1=S)Nc1ccccc1	MTT	10 µM	18.9
CC(=O)c1cccc(NC(=O)C2CCCN(C(=O)c3cc(C(F)(F)F)cc(C(F)(F)F)c3)C2)c1 (stereo not drawn)	WST-1	100 µM	0
O=C(CN1C(=O)/C(=C/c2ccncc2)SC1=S)Nc1ccccc1	MTT	10 µM	5.33
O=C(Nc1cccc(-c2ccco2)c1)C1CCCN(C(=O)c2cc(C(F)(F)F)cc(C(F)(F)F)c2)C1 (stereo not drawn)	WST-1	100 µM	0
O=C(CN1C(=O)/C(=C/c2ccc(Cl)cc2)SC1=S)Nc1ccccc1	MTT	10 µM	32.3
COc1ccc(C(=O)/C=C/c2cc3c(cc2Br)OCO3)cc1S(N)(=O)=O	SRB	10 µM	98
CCc1cccc(NC(=O)C2CCCN(C(=O)c3cc(C(F)(F)F)cc(C(F)(F)F)c3)C2)c1 (stereo not drawn)	WST-1	100 µM	0
COc1ccc(/C=C2\SC(=S)N(CC(=O)Nc3ccccc3)C2=O)cc1	MTT	10 µM	25
COc1ccc(C(=O)/C=C/c2cccc(Cl)c2Cl)cc1S(N)(=O)=O	SRB	10 µM	95
COc1cc(CNC(=O)C[C@H](C)CCC=C(C)C)ccc1OCc1cn(-c2ccc(Cl)cc2)nn1	SRB	10 µM	28
O=C(Nc1cccc(Cc2ccccc2)c1)C1CCCN(C(=O)c2cc(C(F)(F)F)cc(C(F)(F)F)c2)C1 (stereo not drawn)	WST-1	100 µM	0
COc1ccc(C(=O)/C=C/c2cccnc2)cc1S(N)(=O)=O	SRB	10 µM	22
